T cruzi growth-1 = blocks T. cruzi growth in NIH3T3 culture; T. cruzi beta-gal in NIH3T3, GalScreen luminescence, 90 h; inhibition, % at 8.34 µM; hit rate 5.9% among 77,000; AID 624255;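 active means mean inhibition above about 93%, with at least 55% of replicates each passing it, limit read from the data, passing the limit was not always enough; inconclusive means only one of those two conditions holds; inactive means neither condition holds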
GASC1 inh = inhibitors of human demethylase GASC-1 KDM4C; Q9H3R0; GST-KDM4C 2-372, H3K9me3 peptide, LANCE TR-FRET; inhibition, % at 12.5 µM; hit rate 0.15% among 96,000; AID 720574;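 active means mean replicate inhibition above about 25%, with at least 55% of replicates also reaching it, limit read from the data, passing the limit was not always enough; inconclusive means only one of those two conditions met; inactive means neither condition met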
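Assay system: GST-GASC-1 enzyme fragment 2-372 | Amount: 10 nM enzyme | Medium: HEPES buffer, pH 7.5, plus ascorbate | Reagent: H3K9me3 peptide substrate, Fe(II), 2-oxoglutarate | Doses: Single-point compound screen | Incubation: 30 min demethylation and 1 h detection at room temperature | Measured by: LANCE TR-FRET, excitation 340 nm, emissions 618 and 671 nm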
Pf Dd2 inh = P. falciparum Dd2 growth inhibition; SYBR Green, 72 h; stronger effect = lower value; activity change, % at 10 µM; hit rate 2.3% among 94,000; AID 1159554; in the data active means activity change below about -80%; inconclusive means no clear call, values can overlap the other calls
IDH1 mut inh = blocks human IDH1 R132H reductase activity; O75874; diaphorase/resazurin fluorescence, 60 min; inhibition, % at 10 µM; hit rate 0.18% among 70,000; AID 624101; in the data active means inhibition above about 34%; inconclusive means no clear call, values can overlap the other calls; inactive means below about 11%;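 further: 0% = DMSO and 100% = no enzyme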
Target sequence (O75874 whole entry R132H): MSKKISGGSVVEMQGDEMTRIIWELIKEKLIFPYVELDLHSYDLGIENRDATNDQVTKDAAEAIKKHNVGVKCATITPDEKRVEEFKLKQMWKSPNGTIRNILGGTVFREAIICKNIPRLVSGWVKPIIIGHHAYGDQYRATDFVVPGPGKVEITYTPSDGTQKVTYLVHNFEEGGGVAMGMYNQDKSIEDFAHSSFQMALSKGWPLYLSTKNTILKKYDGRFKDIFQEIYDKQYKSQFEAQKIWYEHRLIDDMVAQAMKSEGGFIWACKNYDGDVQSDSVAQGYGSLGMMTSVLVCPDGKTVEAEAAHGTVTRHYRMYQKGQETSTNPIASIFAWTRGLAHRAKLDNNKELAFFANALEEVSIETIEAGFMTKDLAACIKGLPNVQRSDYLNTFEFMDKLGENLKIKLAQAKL
T cruzi growth-2 = Trypanosoma cruzi proliferation inhibition; inhibition, % at 8.35 µM; AID 651739; hit rate 72% among 5,600; shares compounds with T cruzi growth-1; T. cruzi beta-gal in NIH3T3, GalScreen luminescence, 90 h;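 active means mean replicate inhibition above about 95% and at least 55% of replicates individually reaching it, limit read from the data; inconclusive means only one of the two criteria is met; inactive means neither criterion is met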
T cruzi growth-3 = inhibitors of T. cruzi proliferation. shares compounds with T cruzi growth-1. T. cruzi beta-gal in NIH3T3, GalScreen luminescence, 90 h. inhibition, % at 2.09 µM. hit rate 21% among 5,600. AID 651740;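 active means mean inhibition above about 95%, with at least 55% of replicates also reaching it, limit read from the data; inconclusive means meets just one of the two conditions; inactive means meets neither condition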;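 further: plate controls were neutral control median for no effect and positive control median for full effect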
NIH3T3 tox = NIH/3T3 (mouse) viability loss; NIH/3T3 viability, CellTiter-Glo ATP luminescence, 90 h; cytotoxicity (signal decrease), % at 8.35 µM; hit rate 14% among 5,600; shares compounds with T cruzi growth-1;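 active means mean signal decrease across replicates above about 35% based on untreated-well scatter, with enough replicates individually passing, limit read from the data; inconclusive means no rule stated though some were filed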;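 further: 0% = median of neutral control wells and 100% = median of positive control wells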
NIH3T3 tox 2 = cytotoxicity in mouse NIH/3T3 fibroblasts; hit rate 56% among 5,600; AID 651744; inhibition, % at 24.9 µM; NIH/3T3 viability, CellTiter-Glo ATP luminescence, 90 h; shares compounds with T cruzi growth-1;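 active means mean loss of cell viability signal at or above a set limit, and enough replicates individually reaching it; inconclusive means meets only the mean limit or only the replicate share; inactive means meets neither condition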;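 further: 0% = median of neutral control wells and 100% = median of positive control wells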
Numbers without * were called inactive. This is a sample that favours compounds with a hit; in the whole collection about 5.8% have one here.

`C[C@@H]1CN([C@@H](C)CO)S(=O)(=O)c2ccc(C3=CCCC3)cc2O[C@@H]1CN(C)C(=O)C1CCCCC1` gave T cruzi growth-1 91.3, GASC1 inh 0.0, Pf Dd2 inh -20.8 and IDH1 mut inh -0.4.
C[C@@H]1CN([C@@H](C)CO)C(=O)c2cc(C#Cc3cccc(F)c3)cnc2O[C@H]1CN(C)C(=O)c1ccccc1F was read as T cruzi growth-1 110.3*, GASC1 inh -0.9, Pf Dd2 inh -76.8, IDH1 mut inh 0.5, T cruzi growth-2 108.8*, T cruzi growth-3 47.2, NIH3T3 tox 20.8 and NIH3T3 tox 2 24.6.
For C[C@@H]1CN([C@H](C)CO)S(=O)(=O)c2ccc(C#Cc3ccc(F)cc3)cc2O[C@H]1CN(C)C(=O)NC1CCCCC1 the results were T cruzi growth-1 87.2, GASC1 inh -1.6 and Pf Dd2 inh -58.8.
Screening C/C=C/c1cnc2c(c1)C(=O)N([C@@H](C)CO)C[C@H](C)[C@@H](CN(C)Cc1ccccc1F)O2 returned GASC1 inh -0.9, Pf Dd2 inh 0.4 and IDH1 mut inh -0.4.
`O=C(Nc1ccc(F)cc1)N1C[C@@H]2[C@H](c3ccccc31)[C@@H](CO)N2Cc1ccccc1Cl` gave T cruzi growth-1 -32.0, GASC1 inh -0.2 and Pf Dd2 inh -11.0.
Screening C[C@@H]1CN([C@H](C)CO)C(=O)c2c(c3ccccc3n2C)-c2ccccc2CO[C@@H]1CN(C)C(=O)c1ccncc1 returned T cruzi growth-1 -18.7, GASC1 inh -0.2, Pf Dd2 inh -0.2 and IDH1 mut inh 0.1.
COc1ccccc1C#Cc1ccc2c(c1)O[C@@H](CN(C)Cc1cncnc1)[C@@H](C)CN([C@@H](C)CO)S2(=O)=O was read as T cruzi growth-1 66.8, GASC1 inh -1.6, Pf Dd2 inh -63.8 and IDH1 mut inh -20.1.
Screening COc1ccc(-c2ccc([C@@H]3[C@@H](CO)N(C(=O)c4cccc(F)c4)[C@H]3C#N)cc2)cc1 returned T cruzi growth-1 inconclusive, GASC1 inh -0.3, Pf Dd2 inh -28.9, T cruzi growth-2 88.4, T cruzi growth-3 41.3, NIH3T3 tox 0.7 and NIH3T3 tox 2 6.8.
C[C@H](CO)N1C[C@H](C)[C@@H](CN(C)Cc2ccccc2)OCCCC[C@H](C)Oc2ccc(NS(=O)(=O)c3ccc(Cl)cc3)cc2C1=O was read as T cruzi growth-1 67.8, GASC1 inh -1.2 and Pf Dd2 inh 19.7.
CCC(=O)Nc1ccc2c(c1)C(=O)N(C)C[C@H](OC)[C@H](C)CN(CC1CCOCC1)[C@@H](C)CO2 was read as T cruzi growth-1 1.4, GASC1 inh -1.6 and Pf Dd2 inh 11.7.
Screening C[C@H](CO)N1C[C@H](C)[C@@H](CN(C)C(=O)CN2CCOCC2)Oc2ncc(-c3cncnc3)cc2C1=O returned T cruzi growth-1 inconclusive, GASC1 inh 1.2, Pf Dd2 inh -16.1, IDH1 mut inh -1.5, T cruzi growth-2 -8.0, T cruzi growth-3 13.7, NIH3T3 tox -1.6 and NIH3T3 tox 2 -4.2.
`Cc1ccc(S(=O)(=O)Nc2ccc3c(c2)C(=O)N([C@@H](C)CO)C[C@H](C)[C@H](CN(C)S(=O)(=O)c2ccccc2)O3)cc1` gave T cruzi growth-1 19.2, GASC1 inh -0.9, Pf Dd2 inh 4.9 and IDH1 mut inh -2.2.
Screening CN1C[C@@H]2[C@H](c3ccccc31)[C@@H](CO)N2S(=O)(=O)c1ccccc1 returned T cruzi growth-1 -13.2, GASC1 inh 2.6 and Pf Dd2 inh -8.0.
COc1ccc(S(=O)(=O)N(C)C[C@H]2OCCCC[C@H](C)Oc3ccc(NS(=O)(=O)c4ccc(Cl)cc4)cc3C(=O)N([C@@H](C)CO)C[C@@H]2C)cc1 was read as GASC1 inh -0.9 and Pf Dd2 inh -52.3.
`C[C@H]1CN([C@@H](C)CO)C(=O)c2cccc(NS(=O)(=O)c3ccc(Cl)cc3)c2O[C@H]1CN(C)Cc1ccc(Oc2ccccc2)cc1` gave T cruzi growth-1 102.6, GASC1 inh 0.4 and Pf Dd2 inh -21.7.
For COc1ccc(S(=O)(=O)N(C)C[C@H]2Oc3cc(C4=CCCC4)ccc3S(=O)(=O)N([C@@H](C)CO)C[C@@H]2C)cc1 the results were T cruzi growth-1 56.7, GASC1 inh -0.9, Pf Dd2 inh -59.5 and IDH1 mut inh 0.3.
Screening CS(=O)(=O)N(CC(=O)Nc1ccc(Oc2ccccc2)cc1)C1CCCCC1 returned IDH1 mut inh 2.1.
`COc1ccc2c3c(n(C)c2c1)[C@@H](CO)NCC31CCN(Cc2ccc(Cl)cc2)CC1` gave Pf Dd2 inh 0.1.
For COC(=O)[C@H]1[C@H](CO)[C@H]2Cn3c(ccc(/C=C/c4ccccc4)c3=O)[C@H]2N1C(=O)c1cnccn1 the results were T cruzi growth-1 101.1*, GASC1 inh -2.1, Pf Dd2 inh -11.1, T cruzi growth-2 39.5, T cruzi growth-3 7.8, NIH3T3 tox -14.2 and NIH3T3 tox 2 40.3*.
Screening C[C@H]1CN([C@@H](C)CO)S(=O)(=O)c2ccc(C#CC3CC3)cc2O[C@H]1CN(C)Cc1ccccc1 returned T cruzi growth-1 57.5, GASC1 inh 0.4, Pf Dd2 inh -25.3 and IDH1 mut inh -0.3.
C[C@H](CO)N1C[C@H](C)[C@H](CN(C)C(=O)C2CC2)Oc2cc(-c3ccccc3F)ccc2S1(=O)=O was read as T cruzi growth-1 108.8*, GASC1 inh -1.4, Pf Dd2 inh -58.0, IDH1 mut inh -0.5, T cruzi growth-2 69.8, T cruzi growth-3 16.4, NIH3T3 tox 14.7 and NIH3T3 tox 2 64.5*.
C[C@H]1CCCCO[C@@H](CN(C)S(=O)(=O)c2cccs2)[C@@H](C)CN([C@@H](C)CO)C(=O)c2cc(NC(=O)Nc3ccc(C(F)(F)F)cc3)ccc2O1 was read as T cruzi growth-1 inconclusive, GASC1 inh 0.2, Pf Dd2 inh -88.7*, IDH1 mut inh 0.7, T cruzi growth-2 96.5*, T cruzi growth-3 109.9*, NIH3T3 tox -13.3 and NIH3T3 tox 2 6.8.
For COc1ccc(S(=O)(=O)N(C)C[C@H]2OCCCC[C@H](C)Oc3ccc(NC(=O)Nc4ccc(F)cc4)cc3C(=O)N([C@H](C)CO)C[C@@H]2C)cc1 the results were T cruzi growth-1 inconclusive, GASC1 inh -2.8, Pf Dd2 inh -41.3, T cruzi growth-2 105.1*, T cruzi growth-3 92.3, NIH3T3 tox -0.1 and NIH3T3 tox 2 17.9.

Screening data deposited in PubChem BioAssay by Broad Institute.
